From PubChem
An excerpt weighted towards active compounds, which were near 2.3% of everything screened.
TPT1 inhibitor = Candida albicans TPT1 enzyme inhibitors, primary screen, biochemical, fluorescence polarization; tRNA 2'-phosphotransferase TPT1 (Candida albicans SC5314); recombinant caTPT1, FP RNA substrate dephosphorylation; inhibition, % at 5 µM; hit rate 0.81% among 300,000; AID 1962, 2009;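 active means inhibition above the mean of all tested compounds plus 3 SD, set per screening campaign, cut at about 24% in these data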;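 further: plate controls were DMSO alone for no effect and ferristatin control at 100 nM for full effect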
Myeloid diff MLP = induction of myeloid progenitor differentiation, primary screen, cell-based, flow cytometry, MLPCN library; ER-HoxA9 myeloid progenitors, lysozyme-GFP differentiation; calls only at 10 µM; hit rate 1% among 360,000; AID 624256, 2012;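 active means normalized GFP-positive differentiation at or above the plate's own cutoff, the solvent-only control mean plus 3 SD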;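 further: cells exposed to compound for four days before flow analysis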
Rpn11 block = Rpn11 (PSMD14) deubiquitinase inhibitors, primary screen, biochemical, fluorescence polarization, uHTS | inhibition, % at 20 µM | AID 588493, 2011 | 26S proteasome non-ATPase regulatory subunit 14 (Homo sapiens), O00487 | hit rate 0.59% among 360,000 | human 26S proteasome, Ub4-pepOG fluorescence polarization; 20S core pre-blocked with epoxomicin;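 active means inhibition at 20 µM, scaled to each plate's controls, above about 33%, limit read from the data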
HNF4A DNA FP = change in binding of human HNF4A to DNA, primary screen, biochemical, fluorescence polarization, FITC-DNA. activity change, % at 10 µM. 1 h. Hepatocyte nuclear factor 4-alpha (Homo sapiens), P41235. AID 1224865, 2016. hit rate 0.3% among 360,000; in the data active means activity change above about 30%, passing the limit was not always enough
CSN deneddyl inh = inhibitors of CSN-mediated cullin deneddylation, primary screen, biochemical, fluorescence polarization, uHTS. COP9 signalosome complex subunit 5 (Homo sapiens), Q92905. Purified CSN, SCF-Nedd8-OG deneddylation. inhibition, % at 12.5 µM. hit rate 0.38% among 360,000. AID 651999, 2013;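 active means pattern-corrected inhibition above about 35%, with an unprinted fluorescence ratio check between 0.5 and 1.5, limit read from the data, passing the limit was not always enough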;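 further: 0% = enzyme with substrate and 100% = substrate without enzyme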
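Assay system: purified human Csn5 enzyme expressed in HEK293T cells; Input: 0.24 nM Csn5 enzyme, final concentration; Reagent: 10 nM SCFSkp2-Nedd8OG; Compound dosing: 12.5 µM single point; Times: reaction 90 min, room temperature; Technique: fluorescence polarization readout.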
Rpn11 inh conf = Rpn11 (PSMD14) deubiquitinase inhibitors, confirmation, biochemical, fluorescence polarization, single concentration; AID 602318, 2012; inhibition, % at 20 µM; shares compounds with Rpn11 block; hit rate 29% among 1,900; purified human 26S proteasome, Ub4-pepOG fluorescence polarization; proteasome pretreated with epoxomicin
MMP-2 counter = MMP-2 enzyme inhibition, confirmation, counter-screen for RPN11 inhibitor project, biochemical, fluorescence, single concentration. hit rate 4% among 1,900. recombinant MMP-2, FRET peptide cleavage fluorescence. shares compounds with Rpn11 block. inhibition, % at 20 µM. AID 602330, 2012;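 further: human MMP-2 activated beforehand with APMA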
Thrombin inh = bovine thrombin protease inhibition, confirmation, counter-screen for Rpn11 inhibitor project, biochemical, fluorescence polarization, single concentration | shares compounds with Rpn11 block | bovine thrombin cleavage of Ub4-pepOG | inhibition, % at 20 µM | hit rate 13% among 1,900 | AID 602333, 2012;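 active means mean inhibition at least 40% at 20 µM, or signal 3 deviations below plate average, so some actives read negative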;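 further: plate controls were thrombin with DMSO for no effect and buffer wells lacking thrombin for full effect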
Target sequence (P00735 whole entry, looked up): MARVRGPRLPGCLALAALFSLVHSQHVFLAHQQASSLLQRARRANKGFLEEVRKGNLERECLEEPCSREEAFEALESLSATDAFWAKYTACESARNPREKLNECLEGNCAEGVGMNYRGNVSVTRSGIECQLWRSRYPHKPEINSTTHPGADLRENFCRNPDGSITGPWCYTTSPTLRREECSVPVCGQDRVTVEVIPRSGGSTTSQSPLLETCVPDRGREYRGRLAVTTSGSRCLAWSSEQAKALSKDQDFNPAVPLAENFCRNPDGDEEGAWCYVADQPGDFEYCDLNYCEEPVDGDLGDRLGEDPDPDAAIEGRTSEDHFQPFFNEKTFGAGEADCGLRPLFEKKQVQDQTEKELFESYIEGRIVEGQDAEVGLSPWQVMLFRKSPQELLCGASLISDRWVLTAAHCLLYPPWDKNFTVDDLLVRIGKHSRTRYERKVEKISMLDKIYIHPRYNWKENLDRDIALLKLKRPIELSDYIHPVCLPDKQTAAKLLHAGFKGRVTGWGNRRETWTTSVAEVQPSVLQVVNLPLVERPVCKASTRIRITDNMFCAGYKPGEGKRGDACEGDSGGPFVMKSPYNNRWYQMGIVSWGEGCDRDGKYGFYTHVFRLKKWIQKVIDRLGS
Numbers without * were called inactive; i = inactive; · = no result shown; + = active, no number; ! = a repeat was not active. Unless noted, no stated cut-off is given here; in the data, active means inhibition above about 40%; inactive means the rest.

SMILES | TPT1 inhibitor | Myeloid diff MLP | Rpn11 block | HNF4A DNA FP | CSN deneddyl inh | Rpn11 inh conf | MMP-2 counter | Thrombin inh
CC(C)(C)c1cc(C(F)(F)F)c(C#N)c(=O)[nH]1 | 0 | i | 65* | -1 | -4 | 5 | -22 | 4
c1ccc(OCCn2c(-c3ccco3)nc3ccccc32)cc1 | 10 | i | 49* | 10 | 9 | -5 | -13 | -14
COc1cc(/C=C2\SC(=S)N(NC(=O)c3ccccc3OC)C2=O)ccc1O | · | i | 75* | 48* | 5 | 19 | 12 | -1
CCOc1ccccc1CNC(=O)C1CCCN(c2nnc(C)c3c(C)n(-c4ccccc4)nc23)C1 (stereo not drawn) | 6 | i | 41* | 18 | 11 | 25 | -29 | 2
c1ccc(CCNc2ccc3ncc(-c4cccc5ccccc45)n3n2)nc1 | · | i | -6 | -2 | -2 | · | · | ·
Cc1ccc(S(=O)(=O)NCC(=O)OCC(=O)Nc2ccccc2OC(F)F)cc1 | 0 | i | 2 | 6 | -4 | · | · | ·
Cc1nc(C(F)(F)F)ccc1C(=O)N1CCCCCC1(C)C(=O)NCC(C)C (stereo not drawn) | · | i | 4 | 2 | 0 | · | · | ·
O=C(Nc1nc2c(s1)CN(Cc1ccccc1)CC2)C1CCC1 | 10 | i | 18 | 8 | 5 | · | · | ·
Cn1c(-c2c(N)n(CCCc3ccccc3)c3nc4ccccc4nc23)nc2ccccc21 | · | i | 44* | 17 | 10 | 35 | -7 | 23
Cc1nc(SCc2nc3ccccc3[nH]2)c2oc3cc(Br)ccc3c2n1 | · | i | 83* | 15 | 23 | 45* | 5 | 43*
COc1ccc(CC(=O)Nc2ccc(-c3nc4cc(C)ccc4o3)c(O)c2)cc1OC | 1 | i | 66* | 12 | 5 | 9 | -23 | 7
N#C/C(=C\c1ccc(OC(=O)c2ccc(Br)s2)cc1)c1nc2ccccc2[nH]1 | 2 | i | 58* | -2 | -1 | -8 | -13 | -22
CCC(C)C(=O)Nc1nc(C)c(-c2csc(Nc3ccc(Cl)cc3)n2)s1 (stereo not drawn) | 9 | i | 39* | 6 | 11 | 20 | 14 | -6
O=c1oc(Cc2ccccc2)nc2ccccc12 | -3 | i | -7 | -1 | -4 | · | · | ·
Oc1c(Cl)cc(Cl)c2cccnc12 | · | i | 54* | 0 | 7 | 26 | 30 | -8
O=C(CSC1=NS(=O)(=O)c2cc(F)ccc2N1)NCc1ccccc1Cl | -3 | i | -3 | 0 | 5 | · | · | ·
CCCCN=c1scc(-c2ccc3c(c2)NC(=O)CO3)n1N=C1CCCC1 | 10 | i | 55* | 10 | 0 | 42* | 16 | 28
CC1=CC(=C2N=C(c3ccccc3)OC2=O)C=C(C)O1 | -5 | i | 51* | 0 | 62* | 152* | -56 | 9
COc1ccccc1OC(=O)Oc1ccccc1OC | · | i | 4 | 1 | 6 | · | · | ·
COC(=O)C(NC(=O)c1cccnc1Cl)C(C)C (stereo not drawn) | 3 | i | 2 | -3 | 0 | · | · | ·
CCn1c(C)nc2cc(C(=O)N3N=C(CCOC)CC3(O)C(F)(F)F)ccc21 (stereo not drawn) | 0 | i | 1 | -5 | 0 | · | · | ·
O=S(=O)(CCOc1ccccc1)c1nc2ccccc2[nH]1 | -2 | i | 0 | 5 | 2 | · | · | ·
CS(=O)(=O)N1CCN(c2ccc([N+](=O)[O-])c(NCc3ccc(Cl)cc3)c2)CC1 | -3 | i | 45* | 33 | 76* | 20 | -34 | 9
COc1ccc(/C=C/C(=O)NC(C)(C)C)cc1S(=O)(=O)N1CCOCC1 | 1 | i | 3 | -4 | 1 | · | · | ·
